Source: ChEMBL document CHEMBL1123425, “Potential antitumor agents. 46. Structure-activity relationships for acridine monosubstituted derivatives of the antitumor agent N-[2-(dimethylamino)ethyl]-9-aminoacridine-4-carboxamide” (1986)

Assays:
L1210 [1] = assay: In vitro cytotoxicity against L1210 leukemia cells.; format: functional; conditions: Mus musculus, read-out: ID50 (the source's name)
Method in brief: (§1)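 Cultured L1210 murine leukemia or HCT-8 human colon carcinoma cells were incubated with drug for 70 h. ID50 is the drug concentration (nM) that reduced cell number to 50% of untreated controls.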

HCT-8 = assay: In vitro cytotoxicity against HCT-8 human colon carcinoma cells.; format: functional; conditions: read-out: ID50 (the source's name); method in brief: as §1
Mus musculus = assay: In vivo optimal i.p. dose administered on days 1, 5, and 9 after i.p. inoculation of (10E6) P388 leukemia cells.; format: functional
Method in brief: (§2)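 Mice received 10⁶ P388 leukemia cells i.p. Drug was dissolved in 0.1 mL of 30% v/v ethanol/water and given i.p. on days 1, 5 and 9 after inoculation. The optimal dose is expressed in mg/kg per day.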

P388 [2] = assay: Evaluated in vivo against P388 leukemia cells ( percent increase in life span of treated animals over that of control groups of tumor bearing untreated animals.); k = no activity at all dose levels up to acutely toxic ones; format: functional, organism-based; conditions: Mus musculus; method in brief: as §2
P388 [3] = assay: Evaluated in vivo against P388 leukemia cells ( percent increase in life span of treated animals over that of control groups of tumor bearing untreated animals.); format: functional, Mus musculus
L1210 [4] = assay: In vitro cytotoxicity against L1210 leukemia cells; format: functional; conditions: Mus musculus, read-out: ID50 (the source's name); method in brief: as §1

## Cc1cc(C(=O)NCCN(C)C)c2nc3ccccc3c(N)c2c1
L1210 [1]
  IC50: 590 nM
HCT-8
  IC50: 425 nM
Mus musculus
  OD: 30 mg/kg/day
P388 [2]
  ILS: No activity

## COc1ccc2c(N)c3ccccc3nc2c1C(=O)NCCN(C)C
L1210 [1]
  IC50: 300 nM
HCT-8
  IC50: 780 nM
Mus musculus
  OD: 20 mg/kg/day
P388 [2]
  ILS: No activity

## COc1ccc2c(N)c3cccc(C(=O)NCCN(C)C)c3nc2c1
Mus musculus
  OD: 8.9 mg/kg/day
P388 [2]
  ILS: No activity

## Cc1ccc2c(N)c3cccc(C(=O)NCCN(C)C)c3nc2c1
HCT-8
  IC50: 120 nM
P388 [3]
  ILS: 20%
Mus musculus
  OD: 2.6 mg/kg/day

## COc1cccc2nc3c(C(=O)NCCN(C)C)cccc3c(N)c12
L1210 [1]
  IC50: 220 nM
HCT-8
  IC50: 486 nM
Mus musculus
  OD: 45 mg/kg/day
P388 [2]
  ILS: No activity

## COc1ccc(C(=O)NCCN(C)C)c2nc3ccccc3c(N)c12
L1210 [1]
  IC50: 0.55 nM
HCT-8
  IC50: 19 nM
P388 [3]
  ILS: 27%
Mus musculus
  OD: 8.9 mg/kg/day

## CN(C)CCNC(=O)c1cccc2c(N)c3c(Cl)cccc3nc12
L1210 [1]
  IC50: 250 nM
HCT-8
  IC50: 360 nM
Mus musculus
  OD: 20 mg/kg/day
P388 [2]
  ILS: No activity

## COc1cccc2c(N)c3cccc(C(=O)NCCN(C)C)c3nc12
L1210 [1]
  IC50: 4.3 nM
HCT-8
  IC50: 89 nM
P388 [3]
  ILS: 81%
Mus musculus
  OD: 3.9 mg/kg/day

## CN(C)CCNC(=O)c1cccc2c(N)c3ccccc3nc12
HCT-8
  IC50: 66 nM
L1210 [4]
  IC50: 15 nM
Mus musculus
  OD: 4.5 mg/kg/day

## Cc1cccc2c(N)c3cccc(C(=O)NCCN(C)C)c3nc12
L1210 [1]
  IC50: 0.47 nM
HCT-8
  IC50: 11 nM
P388 [3]
  ILS: 107%
Mus musculus
  OD: 2.6 mg/kg/day

## CN(C)CCNC(=O)c1cccc2c(N)c3cc(Cl)ccc3nc12
L1210 [1]
  IC50: 722 nM
HCT-8
  IC50: 485 nM
Mus musculus
  OD: 13.3 mg/kg/day
P388 [2]
  ILS: No activity

## CN(C)CCNC(=O)c1cccc2c(N)c3ccc(Cl)cc3nc12
L1210 [1]
  IC50: 105 nM
HCT-8
  IC50: 245 nM
Mus musculus
  OD: 8.9 mg/kg/day
P388 [2]
  ILS: No activity

## COc1cc(C(=O)NCCN(C)C)c2nc3ccccc3c(N)c2c1
L1210 [1]
  IC50: 2.9 nM
HCT-8
  IC50: 32 nM
P388 [3]
  ILS: 72%
Mus musculus
  OD: 5.9 mg/kg/day

## CN(C)CCNC(=O)c1cccc2c(N)c3cccc(Cl)c3nc12
L1210 [1]
  IC50: 2.9 nM
HCT-8
  IC50: 33 nM
P388 [3]
  ILS: 81%
Mus musculus
  OD: 2.6 mg/kg/day

## Cc1cccc2nc3c(C(=O)NCCN(C)C)cccc3c(N)c12
L1210 [1]
  IC50: 340 nM
HCT-8
  IC50: 250 nM
Mus musculus
  OD: 8.9 mg/kg/day
P388 [2]
  ILS: No activity

## CN(C)CCNC(=O)c1ccc(Cl)c2c(N)c3ccccc3nc12
L1210 [1]
  IC50: 4.8 nM
HCT-8
  IC50: 360 nM
P388 [3]
  ILS: 29%
Mus musculus
  OD: 8.9 mg/kg/day

## Cc1ccc2nc3c(C(=O)NCCN(C)C)cccc3c(N)c2c1
HCT-8
  IC50: 485 nM
Mus musculus
  OD: 13.3 mg/kg/day
P388 [2]
  ILS: No activity

## CN(C)CCNC(=O)c1cc(Cl)cc2c(N)c3ccccc3nc12
L1210 [1]
  IC50: 300 nM
HCT-8
  IC50: 325 nM
Mus musculus
  OD: 20 mg/kg/day
P388 [2]
  ILS: No activity

## COc1ccc2nc3c(C(=O)NCCN(C)C)cccc3c(N)c2c1
L1210 [1]
  IC50: 670 nM
HCT-8
  IC50: 600 nM
Mus musculus
  OD: 13.3 mg/kg/day
P388 [2]
  ILS: No activity
